This note sets out measurements from ChEMBL document CHEMBL1153728, “Quercetin reduces inflammatory pain: inhibition of oxidative stress and cytokine production” (2009).

The source made the active and inactive calls.

Assay [1] relates to Mus musculus. The experiment in a line: Antinociceptive activity in ip dosed Swiss mouse assessed as inhibition of carrageenan-induced mechanical hypernociception administered 30 mins before carrageenan challenge measured after 3 hrs by electronic pressure-meter test. The assay is classed as functional, organism-based. In a few lines:
(§1)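 Male Swiss mice dosed ip (3-100 mg/kg) or po (30-300 mg/kg) in 20% Tween 80/saline 30 min before intraplantar carrageenin (100 µg/paw). Pressure-meter withdrawal threshold (average of three readings) before and 3 h after; Δ threshold in g; n = 5; one-way ANOVA with Tukey test.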

Assay [2] relates to Mus musculus. The experiment in a line: Inhibition of carrageenan-induced neutrophil recruitment in Swiss mouse subcutaneous plantar tissue assessed as myeloperoxidase activity at 100 mg/kg, ip dosed 30 mins before carrageenan challenge measured after 3 hrs by spectrophotometry. On the set-up: dose 100 mg/kg. Format: functional, organism-based. In a few lines: (§2)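 Mice given ip 100 mg/kg 30 min before intraplantar carrageenin (100 µg/paw), TNFα (300 pg/paw) or CXCL1 (20 ng/paw). Plantar tissue taken 3 h later into 50 mM K2HPO4 pH 6.0 with 0.5% HTAB, homogenized, centrifuged. Supernatant read with o-dianisidine/H2O2 at 450 nm, compared to neutrophil standard curve.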

In assay [3] the test system is Mus musculus. Nature of the assay: Analgesic activity in Swiss mouse assessed as reaction time taken to jump or lick paw at 8 mg/kg, ip after 30 mins of administration by hot plate test. Format: functional, organism-based. On the set-up: dose 8 mg/kg. In a few lines: (§3)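 Male Swiss mice (25-30 g) placed in glass cylinder on hot plate at 55 °C. Two control latencies taken at least 10 min apart; latency rechecked 30 and 60 min after ip dosing. Endpoint is jumping or paw licking, 30 s cutoff.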
In general terms: In hot-plate and tail-flick tests a longer latency is read as antinociception.

Assay [4] deals with Mus musculus. The experiment in a line: Antioxidant activity in ip dosed Swiss mouse assessed as inhibition of carrageenan-induced reduction in GSH level dosed 30 mins before carrageenan challenge measured after 3 hrs by fluorescence spectrophotometry. Format: functional, organism-based. The gist of the method: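 Swiss mice dosed ip 10-100 mg/kg 30 min before intraplantar carrageenin (100 µg/paw) or saline. Plantar skin from five mice pooled 3 h later, homogenized in 100 mM NaH2PO4 pH 8.0/5 mM EGTA, TCA-precipitated. Supernatant reacted with OPT 15 min, fluorescence ex 350/em 420 nm against 0-40 µM GSH standard, in triplicate.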

The test system of assay [5] is Mus musculus. The experiment in a line: Inhibition of carrageenan-induced IL1-beta production in Swiss mouse subcutaneous plantar tissue at 100 mg/kg, ip dosed 30 mins before carrageenan challenge measured after 3 hrs by ELISA. The assay is classed as functional. To be noted: sc. In a few lines:
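Mice dosed ip 100 mg/kg 30 min before intraplantar carrageenin (100 µg/paw). Paw skin removed 3 h later under terminal anesthesia, homogenized in protease-inhibitor buffer. IL-1β measured by ELISA as pg/paw, with saline-injected controls; n = 5.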

Assay [6] concerns Mus musculus. The experiment in a line: Antinociceptive activity in Swiss mouse assessed as inhibition of TNF-alpha-induced mechanical hypernociception at 100 mg/kg, ip dosed 30 mins before TNFalpha challenge measured after 3 hrs by electronic pressure-meter test. The assay is classed as functional. To be noted: route intraperitoneal.
In assay [7] the test system is Mus musculus. The experiment in a line: Antinociceptive activity against formalin-induced pain in Swiss mouse assessed as inhibition of hind paw flinching response during second phase of response at 100 mg/kg, ip dosed 30 mins before formalin challenge measured for 0 to 30 mins. Format: functional, organism-based. Also noted: dose 100 mg/kg. The gist of the method: (§4)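 Male Swiss mice dosed ip (100 mg/kg, vehicle 20% Tween 80 in saline) 30 min before intraplantar formalin 0.1% (25 µL). Paw flinches and licking time counted 0-30 min in 5-min intervals, separating first and second phases; n = 6.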

Assay [8] has as its system Mus musculus. The experiment in a line: Antinociceptive activity against formalin-induced pain in Swiss mouse assessed as inhibition of paw licking response during second phase at 100 mg/kg, ip dosed 30 mins before formalin challenge measured for 0 to 30 mins. Format: functional, organism-based. Also noted: dose 100 mg/kg. The gist of the method: as §4
In assay [9] the test system is Mus musculus. The experiment in a line: Antinociceptive activity in ip dosed Swiss mouse assessed as inhibition of acetic acid-induced writhing response administered 30 mins before acetic acid challenge measured for 20 mins. The assay is classed as functional, organism-based. The gist of the method: (§5)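 Male Swiss mice pretreated ip (3-100 mg/kg) 30 min before ip acetic acid 0.6% v/v (10 mL/kg) or phenyl-p-benzoquinone 1890 µg/kg in 2% DMSO/saline. Cumulative writhing score counted over 20 min; n = 7.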
On the technique in general: An intraperitoneal irritant provokes the stretching counted in writhing tests.

Assay [10] concerns Mus musculus. Nature of the assay: Antinociceptive activity in Swiss mouse assessed as inhibition of PGE2-induced mechanical hypernociception at 100 mg/kg, ip dosed 30 mins before PGE2 challenge measured after 3 hrs by electronic pressure-meter test. The assay is classed as functional, organism-based. On the set-up: dose 100 mg/kg.
The test system of assay [11] is Mus musculus. The experiment in a line: Analgesic activity in Swiss mouse assessed as reaction time taken to jump or lick paw at 8 mg/kg, ip after 60 mins of administration by hot plate test. Format: functional, organism-based. On the set-up: dose 8 mg/kg. In a few lines:
as §3

In assay [12] the test system is Mus musculus. The experiment in a line: Antinociceptive activity in Swiss mouse assessed as inhibition of CXCL1-induced mechanical hypernociception at 100 mg/kg, ip dosed 30 mins before CXCL1 challenge measured after 3 hrs by electronic pressure-meter test. Format: functional. The settings on record: route intraperitoneal.
Assay [13] relates to Mus musculus. Nature of the assay: Analgesic activity in Swiss mouse assessed as reaction time taken to jump or lick paw at 100 mg/kg, ip after 30 mins of administration by hot plate test. Also noted: dose 100 mg/kg. The assay is classed as functional, organism-based. The gist of the method: as §3
The subject of assay [14] is Mus musculus. Nature of the assay: Antinociceptive activity in Swiss mouse assessed as inhibition of carrageenan-induced mechanical hypernociception at 100 mg/kg, ip dosed 3 hrs before carrageenan challenge measured after 3 hrs by electronic pressure-meter test. On the set-up: dose 100 mg/kg. The assay is classed as functional, organism-based. In a few lines: (§6)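 Male Swiss mice given 100 mg/kg ip at 12, 6, 3 h or 30 min before intraplantar carrageenin (100 µg/paw). Mechanical withdrawal threshold by electronic pressure-meter (mean of three readings) at 1, 3 and 5 h after stimulus, expressed as change from baseline.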

For assay [15], the system named is Mus musculus. The experiment in a line: Antinociceptive activity in Swiss mouse assessed as inhibition of dopamine-induced mechanical hypernociception at 100 mg/kg, ip dosed 30 mins before dopamine challenge measured after 3 hrs by electronic pressure-meter test. The assay is classed as functional, organism-based. On the set-up: dose 100 mg/kg.
The subject of assay [16] is Mus musculus. Nature of the assay: Antinociceptive activity in Swiss mouse assessed as inhibition of carrageenan-induced mechanical hypernociception at 3 to 100 mg/kg, ip administered 30 mins before carrageenan challenge measured after 3 hrs by electronic pressure-meter test. The assay is classed as functional. To be noted: dose mg/kg 3-100; route intraperitoneal. The gist of the method: as §1

Assay [17] concerns Mus musculus. Nature of the assay: Antinociceptive activity in Swiss mouse assessed as inhibition of carrageenan-induced mechanical hypernociception at 300 mg/kg, po dosed 30 mins before carrageenan challenge measured after 3 hrs by electronic pressure-meter test. Format: functional. In a few lines: as §1
Assay [18] has as its system Mus musculus. The experiment in a line: Inhibition of CXCL1-induced neutrophil recruitment in Swiss mouse subcutaneous plantar tissue assessed as myeloperoxidase activity at 100 mg/kg, ip dosed 30 mins before CXCL1 challenge measured after 3 hrs by spectrophotometry. The assay is classed as functional, organism-based. Also noted: dose 100 mg/kg. In a few lines: as §2

Assay [19] concerns Mus musculus. The experiment in a line: Antiinflammatory activity in Swiss mouse assessed as inhibition of carrageenan-induced paw edema at 100 mg/kg, ip dosed 30 mins before carrageenan challenge measured after 0.5 to 3 hrs. The assay is classed as functional, organism-based. On the set-up: dose 100 mg/kg. In a few lines:
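Male Swiss mice; ip pretreatment 30 min before intraplantar carrageenin (100 µg/paw). Paw measured with calliper before and at 30, 60, 120, 180 min after stimulus; edema = VT minus Vo per mouse.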
(In general: Carrageenan injected into the paw causes an acute inflammation.)

Assay [20] has as its system Mus musculus. The experiment in a line: Muscle relaxant activity in Swiss mouse assessed as motor response at 100 mg/kg, ip after 3 hrs 30 mins by rotarod test. Format: functional, organism-based. On the set-up: dose 100 mg/kg.
Assay [21] has as its system Mus musculus. Nature of the assay: Antinociceptive activity in ip dosed Swiss mouse assessed as inhibition of phenyl-p-benzoquinone-induced writhing response administered 30 mins before phenyl-p-benzoquinone challenge measured for 20 mins. The assay is classed as functional, organism-based. In a few lines:
as §5

Assay [22] relates to Mus musculus. Nature of the assay: Antinociceptive activity in Swiss mouse assessed as inhibition of carrageenan-induced mechanical hypernociception at 100 mg/kg, ip dosed 30 mins before carrageenan challenge measured after 1 to 5 hrs by electronic pressure-meter test. Also noted: dose 100 mg/kg. Format: functional, organism-based. In a few lines: as §6
In assay [23] the test system is Mus musculus. The experiment in a line: Inhibition of TNF-alpha-induced neutrophil recruitment in Swiss mouse subcutaneous plantar tissue assessed as myeloperoxidase activity at 100 mg/kg, ip dosed 30 mins before TNFalpha challenge measured after 3 hrs by spectrophotometry. The assay is classed as functional, organism-based. Also noted: dose 100 mg/kg. In a few lines: as §2

For assay [24], the system named is Mus musculus. The experiment in a line: Analgesic activity in Swiss mouse assessed as reaction time taken to jump or lick paw at 100 mg/kg, ip after 60 mins of administration by hot plate test. Format: functional, organism-based. On the set-up: dose 100 mg/kg. The gist of the method: as §3

One may read the inhibition in vivo as the percentage by which the read-out fell short of the control. In the case of `O=c1c(O)c(-c2ccc(O)c(O)c2)oc2cc(O)cc(O)c12` [QUERCETIN], the inhibition result with Mus musculus [1], in the assay on Mus musculus [4], with Mus musculus [9] and with Mus musculus [21] was “Dose-dependent effect” in each case. The result with Mus musculus [2], in the assay on Mus musculus [10], in the assay on Mus musculus [13], in the assay with Mus musculus [15], in the assay on Mus musculus [18] and in the assay with Mus musculus [20] was inactive. Besides, the result in the assay on Mus musculus [23] and with Mus musculus [24] was inactive. The result with Mus musculus [3], in the assay on Mus musculus [7], in the assay on Mus musculus [8] and in the assay with Mus musculus [11] was Active. Further, the inhibition in vivo at 100 mg/kg in the assay with Mus musculus [5] was 36%; with Mus musculus [6], 51%; in the assay on Mus musculus [12], 43%. Also, the inhibition entry with Mus musculus [14], with Mus musculus [19] and in the assay on Mus musculus [22] was “Active” each time. Besides, the “inhibition (INH)” value in the assay on Mus musculus [16] was 59%. The inhibition in vivo at 300 mg/kg in the assay with Mus musculus [17] was 55%.
